Experimental data as given in ChEMBL document CHEMBL4422661, “Design and Synthesis of a Novel and Selective Kappa Opioid Receptor (KOR) Antagonist (BTRX-335140)” (J Med Chem, 2019).

Columns and labels:
[1] = Cmax in C57B16 mouse at 10 mg/kg, po by LC-MS/MS analysis; format: ADME, organism-based; design: dose 10 mg/kg, route oral; settings: in vivo
[2] = AUCt in C57B16 mouse at 3 mg/kg, iv by LC-MS/MS analysis; format: ADME, organism-based; settings: in vivo
[3] = AUCt in Sprague-Dawley rat at 1 mg/kg, iv by LC-MS/MS analysis; format: ADME, organism-based; settings: in vivo
Summary of the method: (§1)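 Whole blood (250 μL) drawn via jugular vein cannula, n = 3. The iv route was sampled at 5, 15 and 30 min and 1, 2, 4, 8 and 24 h; the oral route at 15 and 30 min and 1, 2, 4, 8 and 24 h. LC-MS/MS quantitation.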

[4] = Ratio of drug uptake in Sprague-Dawley rat brain to plasma at 5 mg/kg, po after 1 hr by LC-MS/MS analysis; format: ADME, organism-based
Summary of the method: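 Fasted male rats (n = 2) received the monotartrate salt orally at 5 mg kg⁻¹. Plasma, brain and CSF levels were measured 1 h after dosing, and the ratio was taken from mean values.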

[5] = Cmax in Sprague-Dawley rat at 5 mg/kg, po by LC-MS/MS analysis; format: ADME, organism-based; design: dose 5 mg/kg, route oral; settings: in vivo
[6] = AUCt in Sprague-Dawley rat at 5 mg/kg, po by LC-MS/MS analysis; format: ADME, organism-based; settings: in vivo; summary of the method: as §1
[7] = Oral bioavailability in Sprague-Dawley rat at 5 mg/kg by LC-MS/MS analysis; format: ADME, organism-based; settings: in vivo
[8] = Volume of distribution at steady state in Sprague-Dawley rat at 1 mg/kg, iv by LC-MS/MS analysis; format: ADME, organism-based; settings: in vivo
Summary of the method: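 Male Sprague-Dawley rats (350–400 g) received the monotartrate salt in 10:10:80 DMSO/Tween 80/water at 1 mg ml⁻¹, 1 mg kg⁻¹ i.v. or 2 mg kg⁻¹ p.o. Peripheral whole blood was sampled at 5, 15 and 30 min and 1, 2, 4, 6 and 8 h after dosing.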

[9] = Volume of distribution at steady state in C57B16 mouse at 3 mg/kg, iv by LC-MS/MS analysis; format: ADME, organism-based; settings: in vivo
[10] = Solubility of the compound at pH 7.4; format: physicochemical; settings: buffer
[11] = Oral bioavailability in C57B16 mouse at 10 mg/kg by LC-MS/MS analysis; format: ADME, organism-based; settings: in vivo
[12] = AUCt in C57B16 mouse at 10 mg/kg, po by LC-MS/MS analysis; format: ADME, organism-based; settings: in vivo
[13] = AUC (0 to infinity) in Sprague-Dawley rat at 1 mg/kg, iv by LC-MS/MS analysis; format: ADME, organism-based; design: dose 1 mg/kg, route intravenous, time infinity; settings: in vivo
[14] = AUC (0 to infinity) in Sprague-Dawley rat at 2 mg/kg, po by LC-MS/MS analysis; format: ADME, organism-based; design: dose 2 mg/kg, time infinity, route oral; settings: in vivo
Summary of the method: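 Male Sprague-Dawley rats (350–400 g) dosed orally as the monotartrate salt, a 1 mg ml⁻¹ solution in 10:10:80 DMSO/Tween 80/water (v/v/v). Peripheral whole blood sampled at 5, 15 and 30 min and 1, 2, 4, 6 and 8 h post-dose. Concentrations measured by LC-MS/MS.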

[15] = Oral bioavailability in Sprague-Dawley rat at 2 mg/kg by LC-MS/MS analysis; format: ADME, organism-based; settings: in vivo
[16] = Ratio of drug uptake in C57B16 mouse brain to plasma at 10 mg/kg, ip after 120 mins by LC-MS/MS analysis; format: ADME, organism-based; settings: 2 h
Summary of the method: (§2)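 C57Bl6 mice (n = 6) were given the monotartrate salt i.p. at 10 mg kg⁻¹ (1 mg ml⁻¹ in DMSO/Tween 80/water 1:1:8). Plasma (EDTA) and brain were taken at 30 and 120 min. Brain homogenate was precipitated with acetonitrile, levels were measured by LC-MS/MS, and values were derived by noncompartmental fitting.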

[17] = Ratio of drug uptake in C57B16 mouse brain to plasma at 10 mg/kg, ip after 30 mins by LC-MS/MS analysis; format: ADME, organism-based; settings: 0.5 h; summary of the method: as §2
[18] = Cmax in Sprague-Dawley rat at 2 mg/kg, po by LC-MS/MS analysis; format: ADME, organism-based; design: dose 2 mg/kg, route oral; settings: in vivo
Summary of the method: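 Male Sprague-Dawley rats (350–400 g) given monotartrate salt as 1 mg ml⁻¹ solution in 10:10:80 DMSO/Tween 80/water, 1 mg kg⁻¹ i.v. or 2 mg kg⁻¹ p.o.; peripheral whole blood sampled at 5, 15, 30 min and 1, 2, 4, 6, 8 h; concentrations by LC-MS/MS.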

| Structure (SMILES) | Cmax [1] [ng/mL] | AUCt [2] [ng·h/mL] | AUCt [3] [ng·h/mL] | BPR [4] | Cmax [5] [ng/mL] | AUCt [6] [ng·h/mL] | F [7] [%] | Vdss [8] [L/kg] | Vdss [9] [L/kg] | solubility [10] [µM] | F [11] [%] | AUCt [12] [ng·h/mL] | AUC [13] [ng·min/mL] | AUC [14] [ng·min/mL] | F [15] [%] | BPR [16] | BPR [17] | Cmax [18] [ng/mL] |
| --- | --- | --- | --- | --- | --- | --- | --- | --- | --- | --- | --- | --- | --- | --- | --- | --- | --- | --- |
| CCc1cc(F)c2nc(N3CCC(NC4CCOCC4)CC3)c(-c3nc(C)no3)c(C)c2c1.O=C(O)C(O)C(O)C(=O)O | 80.9 | 725 | 153 | 2.2 | 39.1 | 232 | 30.2 | 13.8 | 7.72 | 74 | 12 | 265 | – | – | – | – | – | – |
| Cc1ccc2nc(N3CCC(NC4CCOCC4)CC3)c(-c3nc(C)no3)cc2c1.O=C(O)C(O)C(O)C(=O)O | – | – | – | – | – | – | – | 12.95 | – | – | – | – | 12740 | 1705 | 20 | 3.8 | 2.9 | 110.16 |
